Where “and” joins values, the source holds several entries; their conditions need not be identical. Equal values may be shown once. Screen size: about 350,000 compounds; about 300 (0.086%) were called active. The sample holds actives, similar compounds and a random draw of the others, so the mix is not that of the screen.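 The calls were made as follows: active = mean inhibition across replicates of 30% or more, regardless of how many single replicates reach that level; inconclusive = mean under 30% yet at least half of replicates reach 30%; inactive = the rest.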

What is called inhibition is the drop in the measured response relative to a control, in per cent.

A short description of the experiment: inhibitors of fibronectin matrix deposition, primary screen, AH1F cells, Alexa488-fibronectin fluorescence, plate reader (AID 743247).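 Also: positive control wells lacked labelled fibronectin entirely.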 The following applies: AH1F fibroblasts, overnight, at 12.6 µM, stronger effect = higher value. In outline:
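Test system: AH1F fibroblast monolayer depositing Alexa488-labelled fibronectin into matrix. Input: 10000 cells per well. Technique: fluorescence, ex 485 nm, em 525 nm. Buffer or medium: DMEM plus 2% serum, read in PBS. Timing: 1 h cell adhesion before compound, then overnight fibronectin incubation. Compound: single dose, pinned. Read-out basis: inhibition from reduced deposited-fibronectin fluorescence.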
As to `CC(=O)c1ccc(Nc2nc(C(N)c3ccccc3Cl)cs2)cc1` (stereo not given), the inhibition was -5.17% (inactive). For `CC(=O)Nc1ccc2c(c1)CC(=O)N(C)C[C@H](C)[C@H](CN(C)S(C)(=O)=O)O2`, the inhibition is -0.444% (inactive).

As to `C[C@H]1CN([C@@H](C)CO)C(=O)c2cccc(NC(=O)CCCCCC(=O)Nc3ccccc3N)c2O[C@@H]1CN(C)C(=O)NC1CCCCC1`, the inhibition is 17% (inactive). With `CC(=O)N(C)C[C@@H]1Oc2ccc(NC(=O)NC(C)C)cc2C(=O)N(C)C[C@H]1C`, the inhibition is 0.044% (inactive). For the compound `O=C(Nc1ccccc1Cl)/C(Cl)=C(\Cl)S(=O)c1ccccc1` (stereo not given), the inhibition is 41.6% (active). In the case of `CC(C)NC(=O)N(C)C[C@H]1Oc2ccc(N(C)C)cc2CC(=O)N(C)C[C@@H]1C` it was -2.09% (inactive); in that of `CN(C)c1ccc2c(c1)[C@H]1C[C@H](CC(=O)NCc3ccc(Cl)cc3)O[C@H](CO)[C@H]1O2`, 1.04% (inactive); in that of `Cc1noc(C)c1S(=O)(=O)N(C)C[C@H]1Oc2ccc(N(C)C)cc2C(=O)N([C@H](C)CO)C[C@@H]1C`, -9.54% (inactive). For `COc1cccc(C(=O)Nc2ccc3c(c2)C(=O)N(C)[C@H]2CC[C@@H](CC(=O)N[C@H](C)c4ccccc4)O[C@H]2CO3)c1`, the inhibition was 1.83% (inactive).

Regarding `CCC(=O)N(C)C[C@H]1Oc2ncc(-c3ccc(C#N)cc3)cc2C(=O)N([C@@H](C)CO)C[C@H]1C`, the inhibition is -1.88% (inactive).

Consider `O=C(Nc1cc(S(=O)(=O)N2CCCCC2)ccc1Cl)C1COc2ccccc2O1` (stereo not given), for which the inhibition was 1.13% (inactive). Consider `Cc1cccc(-n2ncc3c(=O)[nH]c(SCC(=O)Nc4cc(C)on4)nc32)c1`, for which the inhibition was -0.734% (inactive). Regarding `C[C@H](CO)N1C[C@H](C)[C@@H](CN(C)C(=O)Nc2cccc(F)c2)OCc2ccccc2-c2ccccc2C1=O`, the inhibition is 6.45% (inactive). Regarding `Cc1cccc(NC(=O)c2nc(S(=O)(=O)Cc3ccccc3)ncc2Cl)c1`, the inhibition is 20.9% (inactive).

With `O=C(C1CCCCC1)N1CC2(C1)[C@H](c1ccccc1)[C@H](CO)N2CC1CCCC1`, the inhibition was -10.3% (inactive).

As for `CC(=O)N1C[C@@H]2C(c3ccccc3)[C@H](C1)N2Cc1ccc(F)cc1` (stereo not given in full), the inhibition was -14.1% (inactive) and 0.287% (inactive). As to `CNC[C@H]1Oc2ncccc2C(=O)N(C)C[C@@H]1C`, the inhibition is 3.59% (inactive). For `O=C(C[C@@H]1CC[C@@H](NC(=O)C2CC2)[C@@H](CO)O1)NCc1ccccc1Cl` the value was -5.16% (inactive); for `C=C(C)C[C@H]1CCn2cc(nn2)COCCNC1=O`, -4.67% (inactive); for `CCC(=O)N(C)C[C@H]1Oc2ncc(-c3ccc(C)cc3)cc2C(=O)N([C@@H](C)CO)C[C@@H]1C`, -13% (inactive). In the case of `C[C@@H]1COCc2cnnn2CC[C@H](Cc2ccccc2)C(=O)N1` it was -8.72% (inactive). For the compound `COc1ccc(NC(=O)N2C[C@H](O)COC[C@H]3O[C@@H](CC(=O)N4CCN(C)CC4)CC[C@@H]32)cc1`, the inhibition was -2.89% (inactive).

In the case of `CO[C@H]1CN(C)C(=O)c2ccc(NC(C)=O)cc2OC[C@@H](C)N(C(=O)c2ccncc2)C[C@@H]1C`, the inhibition is -5.05% (inactive). As for `COc1ccccc1S(=O)(=O)N1C[C@@H](O)COC[C@H]2O[C@H](CC(=O)O)CC[C@@H]21`, the inhibition is -7.66% (inactive).

In the case of `C[C@@H]1CN([C@@H](C)CO)C(=O)c2c(c3ccccc3n2C)-c2ccccc2CO[C@H]1CN(C)C(=O)N[C@H](C)c1ccccc1`, the inhibition was -3.56% (inactive). With `COc1ccc(-c2ccc3c(c2)[C@@H]2[C@@H](CCN2C(=O)NC2CCCC2)[C@@H](CO)N3C)cc1`, the inhibition was 5.47% (inactive). With `C[C@@H](C(=O)N(C)C[C@H]1OCc2ccccc2-c2c(n(C)c3ccccc23)C(=O)N([C@@H](C)CO)C[C@@H]1C)c1ccccc1`, the inhibition is -2.51% (inactive). For `COc1ccc2c3c(n(C)c2c1)[C@H](CO)N(C(C)=O)CC31CN(Cc2ccc(Cl)cc2)C1`, the inhibition is 9.57% (inactive). In the case of `C[C@@H]1CCCCO[C@H](CN(C)C)[C@H](C)CN([C@@H](C)CO)C(=O)c2cc(NS(=O)(=O)c3cn(C)cn3)ccc2O1` it was -0.203% (inactive); in that of `CCc1nc2c(OCCc3cccc(OC)c3)cccn2c1N(C)C(=O)c1ccc(C)cc1`, 30.8% (active); in that of `COc1ccccc1NC(=O)N[C@H]1C=C[C@@H](CC(=O)N[C@@H](C)c2ccccc2)O[C@@H]1CO`, -15.6% (inactive). With `CNC(=O)C[C@@H]1CC[C@@H]2[C@H](COc3ccc(NC(=O)c4cccs4)cc3C(=O)N2C)O1`, the inhibition is -9.79% (inactive).

As to `C[C@H](CO)N1C[C@H](C)[C@@H](CN(C)C(=O)Cc2ccccn2)Oc2cc(-c3cccc(C(=O)N(C)C)c3)ccc2S1(=O)=O`, the inhibition is 3.4% (inactive). With `O=C1CCCCn2nncc2COC[C@@H](Cc2ccccc2)N1`, the inhibition is 5.42% (inactive). Take `CC(=O)N1C[C@@H]2C(c3ccccc3)[C@@H](C1)N2C(=O)NC(C)C` (stereo not given in full): the inhibition was -6.49% (inactive). As for `O=C(C[C@@H]1CC[C@@H](NS(=O)(=O)c2ccc(F)cc2)[C@@H](CO)O1)NCCc1ccncc1`, the inhibition was -5.79% (inactive). For `C[C@@H]1CN([C@H](C)CO)C(=O)c2c(c3ccccc3n2C)-c2ccccc2CO[C@@H]1CN(C)Cc1ccccc1C(F)(F)F`, the inhibition is 3.35% (inactive).

For the compound `CO[C@H]1CN(C)C(=O)c2cc(NC(=O)NC(C)C)ccc2OC[C@@H](C)NC[C@@H]1C`, the inhibition was -16.2% (inactive).

Consider `C[C@@H]1CC(=O)N[C@H](c2ccccc2)C/C=C\C[C@H](c2ccccc2)NC1=O`, for which the inhibition is -9.6% (inactive). For `CN(C)C(=O)c1ccc(-c2ccc([C@H]3[C@H](CO)N4C(=O)CN(C(=O)C5CCCC5)C[C@@H]34)cc2)cc1`, the inhibition is 0.201% (inactive). Regarding `O=C(Nc1cc(F)ccc1F)N[C@H]1CC[C@H](CCn2cc(C3CCCC3)nn2)O[C@@H]1CO`, the inhibition is -1.92% (inactive). Turning to `O=C(C[C@H]1CC[C@@H]2[C@H](COC[C@H](O)CN2CCC(F)(F)F)O1)NCC1CC1`, the inhibition is -3.5% (inactive). In the case of `CNC[C@H]1Oc2ccccc2CC(=O)N(C)C[C@H]1C`, the inhibition was -0.894% (inactive). For `CC(C)NC(=O)N(C)C[C@H]1Oc2c(cccc2N(C)C)C(=O)N(C)C[C@H]1C`, the inhibition was 0.739% (inactive). Regarding `CCCN1[C@H](CO)[C@H](c2ccc(C#CC3CCCCC3)cc2)[C@@H]1CNC(=O)C1CC1`, the inhibition is -11.7% (inactive). For `Cc1ccc(-n2ncc3c(=O)[nH]cnc32)c(C)c1` the value was -2.15% (inactive); for `CC(C)NC(=O)N[C@H]1CC[C@H](CC(=O)NCCCN(C)C)O[C@H]1CO`, -22.3% (inactive). Take `C[C@H]1CCCCO[C@@H](CN(C)C(=O)Nc2ccccc2)[C@@H](C)CN([C@@H](C)CO)C(=O)c2cc(NC(=O)CCC(F)(F)F)ccc2O1`: the inhibition is -5.23% (inactive).

With `COc1ccc2c3c(n(C)c2c1)[C@H](CO)N(C(=O)c1ccncc1)CC31CCN(CC2CC2)CC1`, the inhibition was -1.91% (inactive).

As to `CC(=O)N1[C@H](CO)[C@H](c2ccccc2)[C@H]1CN(C(=O)c1ccccc1F)C(C)C`, the inhibition is -2.39% (inactive).

As to `c1ccc(-c2ccc(C3[C@@H]4CN(Cc5cccnc5)C[C@H]3N4)cc2)cc1` (stereo not given in full), the inhibition was -4.82% (inactive) and -10.1% (inactive). For `CO[C@H]1CN(C)C(=O)c2ccc(NC(=O)Nc3ccccc3)cc2OC[C@@H](C)N(C(=O)CC2CC2)C[C@@H]1C`, the inhibition is -8.75% (inactive). For `COc1ccc(-c2ccccc2[C@H]2[C@@H](CO)N(C(=O)c3cccnc3)[C@H]2C#N)cc1`, the inhibition was 0.791% (inactive). Turning to `CC(C)NC(=O)Nc1cccc2c1O[C@@H](CN(C)C(=O)NC(C)C)[C@@H](C)CN(C)C2=O`, the inhibition was 3.55% (inactive). Turning to `O=C(NC1=CC(=O)c2ccccc2C1=O)c1ccccc1`, the inhibition was 62.2% (active). On to `COCC(=O)N1CC2(CN(S(C)(=O)=O)C2)c2c(n(C)c3cc(OC)ccc23)[C@@H]1CO`, for which the inhibition is -4.29% (inactive).

`CN(C)CC(=O)N1CC2(C1)[C@H](c1ccccc1)[C@H](CO)N2C(=O)C1CC1`: the inhibition was -3.48% (inactive). Turning to `O=C1C[C@@H](c2ccccc2)C(=O)N[C@H](c2ccc(F)cc2)C/C=C\CCN1`, the inhibition is -8.29% (inactive). Regarding `CNC[C@@H]1Oc2ccc(N(C)C)cc2CC(=O)N(C)C[C@@H]1C`, the inhibition is 2.18% (inactive). As for `C[C@H]1CCCCO[C@H](CN(C)C(=O)Nc2ccc(F)cc2)[C@@H](C)CN([C@@H](C)CO)C(=O)c2cc(NC(=O)CCC(F)(F)F)ccc2O1`, the inhibition was 7.35% (inactive).

For `COc1cccc(NC(=O)Nc2ccc3c(c2)OC[C@@H](C)NC[C@@H](C)[C@H](OC)CN(C)C3=O)c1`, the inhibition was -4.31% (inactive). In the case of `O=C(c1cccnc1)N1C[C@H]2[C@@H](c3ccccc31)[C@H](CO)N2C(=O)C1CC1` it was 7.1% (inactive).

As to `Cc1cccc(-c2ccc(C3[C@H]4CNC[C@@H]3N4S(=O)(=O)c3ccccc3F)cc2)c1` (stereo not given in full), the inhibition was 6.27% (inactive) and -0.776% (inactive).

Turning to `NC(c1ccccc1)c1csc(NC(=O)Nc2cccc(C(F)(F)F)c2)n1` (stereo not given), the inhibition is 0.914% (inactive). In the case of `CCC(=O)N1CC2(C1)[C@@H](c1ccccc1)[C@H](CO)N2CC1CCOCC1` it was -2.08% (inactive); in that of `CN1C(=O)c2cc(NC(=O)c3cccs3)ccc2OC[C@H]2O[C@@H](CC(=O)NCC3CC3)CC[C@@H]21`, -3.33% (inactive); in that of `O=C(C[C@H]1CC[C@@H]2[C@H](COC[C@@H](O)CN2CC2CC2)O1)NCC1CC1`, -7.99% (inactive). `C[C@@H]1CC=CC[C@H](c2ccc(F)cc2)NC(=O)[C@@H](Cc2ccccc2)N(C)C(=O)c2ccccc2O1` (mixture of isomers): the inhibition was 7.06% (inactive). Take `CN(C)C(=O)C[C@H]1C[C@H]2c3cc(NC(=O)Nc4ccccc4F)ccc3O[C@H]2[C@@H](CO)O1`: the inhibition was -8.8% (inactive). In the case of `C[C@H](CO)N1C[C@H](C)[C@H](CN(C)Cc2ccc(C(F)(F)F)cc2)OCCCC[C@H](C)Oc2ccc(NS(=O)(=O)c3ccc(Cl)cc3)cc2C1=O` it was -21% (inactive).

These data come from PubChem BioAssay AID743247 (Broad Institute, 2014).
